Each block holds one molecule with its values, some of them ahead of it.
Key:
Cannabinoid receptor 1 = Cannabinoid receptor 1 (Homo sapiens, UniProt P21554); experiment: Inverse agonist activity at human cannabinoid receptor 1 expressed in HEK293 cells assessed as increase in forskolin-induced cAMP production preincubated with cells followed by forskolin stimulation measured after 30 mins in presence of D2-labeled cAMP and Eu3+-TBP-NHS cryptate by HTRF assay; assay type: functional, cell-based
Cannabinoid receptor 2 = Cannabinoid receptor 2 (Homo sapiens, UniProt P34972); experiment: Inverse agonist activity at human cannabinoid receptor 2 expressed in HEK293 cells assessed as increase in forskolin-induced cAMP production preincubated with cells followed by forskolin stimulation measured after 30 mins in presence of D2-labeled cAMP and Eu3+-TBP-NHS cryptate by HTRF assay; assay type: functional, cell-based
[1] = Drug uptake in C57bl/6j mouse plasma at 20 mg/kg, po measured at 2 hrs post dose by LC/MS analysis; assay type: ADME, organism-based
How it was run: (§1)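 Male mice dosed orally. Plasma taken by retro-orbital bleed at 1 h and 2 h or 1 h and 4 h. Whole brain minus cerebellum removed at 2 h or 4 h, weighed wet, frozen, then homogenized in saline. Compound measured by LC/MS; LOQ 5 ng/ml. B/P ratio is brain over plasma concentration.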

[2] = Drug uptake in C57bl/6j mouse brain without cerebellum at 20 mg/kg, po measured at 2 hrs post dose by LC/MS analysis; assay type: ADME, organism-based; details: for Drug uptake: in vivo, 2 h; how it was run: as §1
[3] = Ratio of drug level in C57bl/6j mouse brain to plasma at 20 mg/kg, po; assay type: ADME, organism-based; details: read-out: BPR; how it was run: as §1
[4] = Drug uptake in C57bl/6j mouse plasma at 20 mg/kg, po measured at 4 hr post dose by LC/MS analysis; assay type: ADME, organism-based
How it was run: (§2)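 Male C57bl/6j mice given a single oral dose of 20 mg/kg. Plasma drawn by retro-orbital bleed at 1 h and 4 h. Whole brain minus cerebellum taken at 4 h, wet-weighed, frozen, then homogenized in saline. Compound levels in plasma and brain measured by LC/MS (LOQ 5 ng/ml). Brain/plasma ratio taken from the two concentrations.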

[5] = Drug uptake in C57bl/6j mouse brain without cerebellum at 20 mg/kg, po measured at 4 hr post dose by LC/MS analysis; assay type: ADME, organism-based; details: in vivo; how it was run: as §2
Mus musculus [6] = experiment: Antiobesity activity in diet-induced obese mouse model assessed as fasting plasma glucose AUC (0 to 120 mins) at 30 mg/kg, po qd for 3 weeks measured on day 19 post glucose challenge by OGTT (reference value: 29890.50 +/- 2516.45 mg/dL.min); assay type: functional, organism-based; design: dose 30 mg/kg, time < 2 hr
[7] = Drug uptake in diet-induced obese mouse plasma at 30 mg/kg, po qd for 3 weeks measured 2 hrs post last dose on day 23; assay type: ADME, organism-based
How it was run: (§3)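 Dosing ran daily, oral, in 10% PEG400 + 10% solutol at 5 mL/kg, […], run alongside the efficacy study. Plasma and brain compound levels measured 2 h after the last dose; B/P ratio is brain over plasma concentration.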

[8] = Drug uptake in diet-induced obese mouse brain at 30 mg/kg, po qd for 3 weeks measured 2 hrs post last dose on day 23; assay type: ADME, organism-based; details: in vivo; how it was run: as §3
[9] = Ratio of drug level in diet-induced obese mouse brain to plasma at 30 mg/kg, po qd for 3 weeks measured 2 hrs post last dose on day 23; assay type: ADME, organism-based; details: read-out: BPR; how it was run: as §3
Mus musculus [10] = experiment: Toxicity in diet-induced obese mouse model assessed as effect on food intake at 30 mg/kg, po qd for 3 weeks measured on day 19 up to 120 mins post glucose challenge; assay type: organism-based; details: in vivo
Mus musculus [11] = experiment: Toxicity in diet-induced obese mouse model assessed as effect on body weight at 30 mg/kg, po qd for 3 weeks measured on day 19 up to 120 mins post glucose challenge; assay type: organism-based; details: in vivo
Rattus norvegicus = experiment: Toxicity in Sprague-Dawley rat assessed as CNS-mediated behavior at 30 mg/kg, po by measuring stereotypic activity after 15 mins measured up to 2 hrs; assay type: organism-based; details: in vivo
How it was run: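 Rats given vehicle (10% PEG400 and 10% solutol) or compound orally. Stereotypic activity recorded automatically from 15 min post-dose for a total of 2 h.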

Chain of Cannabinoid receptor 1 (P21554 whole entry): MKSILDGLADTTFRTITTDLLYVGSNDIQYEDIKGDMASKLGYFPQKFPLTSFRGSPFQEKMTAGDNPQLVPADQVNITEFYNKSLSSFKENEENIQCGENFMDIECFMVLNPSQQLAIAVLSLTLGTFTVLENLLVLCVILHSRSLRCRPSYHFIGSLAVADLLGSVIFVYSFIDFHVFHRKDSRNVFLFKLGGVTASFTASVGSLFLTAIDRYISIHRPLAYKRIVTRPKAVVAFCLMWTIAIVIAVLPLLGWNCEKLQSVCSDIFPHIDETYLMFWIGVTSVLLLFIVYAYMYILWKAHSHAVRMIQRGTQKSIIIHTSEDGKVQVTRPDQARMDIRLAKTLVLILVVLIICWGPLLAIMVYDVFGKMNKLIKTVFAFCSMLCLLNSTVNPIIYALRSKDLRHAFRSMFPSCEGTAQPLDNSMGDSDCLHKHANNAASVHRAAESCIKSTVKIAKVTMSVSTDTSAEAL
Chain of Cannabinoid receptor 2 (P34972 whole entry): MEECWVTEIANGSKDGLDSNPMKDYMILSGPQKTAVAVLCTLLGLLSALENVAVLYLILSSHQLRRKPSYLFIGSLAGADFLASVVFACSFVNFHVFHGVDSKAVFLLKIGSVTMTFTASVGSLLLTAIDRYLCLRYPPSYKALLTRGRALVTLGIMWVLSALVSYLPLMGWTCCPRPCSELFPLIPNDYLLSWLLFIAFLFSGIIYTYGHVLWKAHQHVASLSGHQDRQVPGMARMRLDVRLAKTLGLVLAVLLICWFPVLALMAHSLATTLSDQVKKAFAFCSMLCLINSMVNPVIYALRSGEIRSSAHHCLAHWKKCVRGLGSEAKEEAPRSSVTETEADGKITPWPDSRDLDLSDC

SMILES: C[C@@H](NC(=O)c1nn(-c2ccc(Cl)c(Cl)c2)c2c1CCC/C2=C\c1ccc(Cl)s1)c1ccccn1
EC50 (Cannabinoid receptor 1): 0.037 µM | EC50 (Cannabinoid receptor 2): > 10 µM | concentration at 4 h [4]: 3180 nM | Drug uptake [5]: 0.1 nmol/g | Kp [3]: 0.03

SMILES: O=C(NC1CCN(c2ccccn2)CC1)c1nn(-c2ccc(Cl)cc2Cl)c2c1CCC/C2=C\c1ccc(F)cc1
EC50 (Cannabinoid receptor 1): 0.012 µM | EC50 (Cannabinoid receptor 2): > 11 µM | concentration at 2 h [1]: 1520 nM | Drug uptake [2]: 0.035 nmol/g | Kp [3]: 0.02

SMILES: C[C@@H](NC(=O)c1nn(-c2ccc(Cl)cc2Cl)c2c1CCCC/C2=C\c1ccc(F)cc1)c1ccccc1
EC50 (Cannabinoid receptor 1): 0.006 µM | EC50 (Cannabinoid receptor 2): 5.59 µM | concentration at 2 h [1]: 1290 nM | concentration at 2 h ([2]; C57BL/6J, brain without cerebellum, read-out: Drug uptake): < 5 ng/mL

SMILES: O=C(NC1(c2ccccn2)CC1)c1nn(-c2ccc(C(F)(F)F)cc2Cl)c2c1CCC/C2=C\c1ccc(Cl)s1
EC50 (Cannabinoid receptor 1): 0.011 µM | EC50 (Cannabinoid receptor 2): > 10 µM | concentration at 4 h [4]: 4630 nM | Drug uptake [5]: 0.64 nmol/g | Kp [3]: 0.14

SMILES: O=C(NC1CCN(c2ccccn2)CC1)c1nn(-c2ccc(Cl)cc2Cl)c2c1CCC/C2=C\c1ccc(Cl)cc1
EC50 (Cannabinoid receptor 1): 0.034 µM | EC50 (Cannabinoid receptor 2): > 10 µM | concentration at 4 h [4]: 450 nM | Drug uptake [5]: 0.04 nmol/g | Kp [3]: 0.09

SMILES: C[C@@H](NC(=O)c1nn(-c2ccc(Cl)cc2Cl)c2c1CCC/C2=C\c1ccc(Cl)cc1)c1ccccn1
EC50 (Cannabinoid receptor 1): 0.03 µM | EC50 (Cannabinoid receptor 2): 0.854 µM | concentration at 4 h [4]: 1600 nM | Drug uptake [5]: 0.32 nmol/g | Kp [3]: 0.2

SMILES: O=C(NC1CCN(c2ccccn2)CC1)c1nn(-c2ccc(Cl)cc2Cl)c2c1CCCC/C2=C\c1ccc(F)cc1
EC50 (Cannabinoid receptor 1): 0.028 µM | EC50 (Cannabinoid receptor 2): > 10 µM | concentration at 2 h [1]: 2030 nM | Drug uptake [2]: 0.05 nmol/g | Kp [3]: 0.03

SMILES: C[C@@H](NC(=O)c1nn(-c2ccc(C(F)(F)F)cc2Cl)c2c1CCCC/C2=C\c1ccc(Cl)s1)c1ccccn1
EC50 (Cannabinoid receptor 1): 0.008 µM | EC50 (Cannabinoid receptor 2): > 10 µM | concentration at 4 h [4]: 640 nM | Drug uptake [5]: 0.17 nmol/g | Kp [3]: 0.28

SMILES: C[C@@H](NC(=O)c1nn(-c2ccc(Cl)cc2Cl)c2c1CCC/C2=C\c1ccc(Cl)s1)c1ccccn1
EC50 (Cannabinoid receptor 1): 0.035 µM | EC50 (Cannabinoid receptor 2): 3.82 µM | concentration at 2 h [1]: 2960 nM | Drug uptake [2]: 0.24 nmol/g | Kp [3]: 0.08

SMILES: C[C@@H](NC(=O)c1nn(-c2ccc(Cl)cc2)c2c1CCC/C2=C\c1ccc(Cl)cn1)c1ccccn1
EC50 (Cannabinoid receptor 1): 0.022 µM | EC50 (Cannabinoid receptor 2): > 10 µM | concentration at 2 h [1]: 2930 nM | Drug uptake [2]: 1.91 nmol/g | Kp [3]: 0.65

SMILES: O=C(NC1(c2ccccn2)CC1)c1nn(-c2ccc(Cl)c(Cl)c2)c2c1CCCC/C2=C\c1ccc(F)cc1
EC50 (Cannabinoid receptor 1): 0.013 µM | EC50 (Cannabinoid receptor 2): 0.807 µM | concentration at 2 h [1]: 2410 nM | Drug uptake [2]: 0.11 nmol/g | Kp [3]: 0.05

SMILES: O=C(NC1(c2ccccn2)CC1)c1nn(-c2ccc(Cl)cc2)c2c1CCC/C2=C\c1ccc(Cl)cc1
EC50 (Cannabinoid receptor 1): 0.007 µM | EC50 (Cannabinoid receptor 2): 1.61 µM | concentration at 4 h [4]: 1610 nM | Drug uptake [5]: 1.28 nmol/g | Kp [3]: 0.82

SMILES: O=C(NC1(c2ccccn2)CC1)c1nn(-c2ccc(C(F)(F)F)cc2Cl)c2c1CCCC/C2=C\c1ccc(Cl)s1
EC50 (Cannabinoid receptor 1): 0.008 µM | EC50 (Cannabinoid receptor 2): > 10 µM | concentration at 4 h [4]: 1540 nM | Drug uptake [5]: 0.36 nmol/g | Kp [3]: 0.24

SMILES: C[C@@H](NC(=O)c1nn(-c2ccc(Cl)c(Cl)c2)c2c1CCCC/C2=C\c1ccc(Cl)cc1)c1ccccn1
EC50 (Cannabinoid receptor 1): 0.037 µM | EC50 (Cannabinoid receptor 2): > 10 µM | concentration at 2 h [1]: 2400 nM | Drug uptake [2]: 0.05 nmol/g | Kp [3]: 0.02

Now from value to molecule, other results behind:

EC50 (Cannabinoid receptor 1): 0.056 µM | EC50 (Cannabinoid receptor 2): > 10 µM | concentration at 2 h [1]: 4760 nM | Drug uptake [2]: 0.05 nmol/g | Kp [3]: 0.01
SMILES: C[C@@H](NC(=O)c1nn(-c2ccc(Cl)c(Cl)c2)c2c1CCCC/C2=C\c1ccc(C(F)(F)F)cc1)c1ccccn1

EC50 (Cannabinoid receptor 1): 0.035 µM | EC50 (Cannabinoid receptor 2): 2 µM | concentration at 2 h [1]: 1620 nM | Drug uptake [2]: 0.07 nmol/g | Kp [3]: 0.05 | concentration at 2 h [7]: 6620 nM | Drug uptake [8]: 0.25 nmol/g | Kp at 2 h [9]: 0.037
SMILES: C[C@@H](NC(=O)c1nn(-c2ccc(Cl)c(Cl)c2)c2c1CCCC/C2=C\c1ccc(F)cc1)c1ccccn1
AUC (Mus musculus [6]): 3.67e+06 ng·h/mL | Activity (Mus musculus [10]): Non-Toxic | Activity (Mus musculus [11]): Non-Toxic | Activity (Rattus norvegicus): Non-Toxic

EC50 (Cannabinoid receptor 1): 0.004 µM | EC50 (Cannabinoid receptor 2): 0.56 µM | concentration at 2 h [1]: 380 nM | Drug uptake [2]: 0.16 nmol/g | Kp [3]: 0.48
SMILES: C[C@@H](NC(=O)c1nn(-c2ccc(Cl)cc2Cl)c2c1CCCC/C2=C\c1ccc(Cl)cn1)c1ccccn1

EC50 (Cannabinoid receptor 1): 0.004 µM | EC50 (Cannabinoid receptor 2): > 10 µM | concentration at 2 h [1]: 1560 nM | Drug uptake [2]: 1.39 nmol/g | Kp [3]: 0.92
SMILES: C[C@@H](NC(=O)c1nn(-c2ccc(Cl)cc2Cl)c2c1CCC/C2=C\c1ccc(F)cc1)c1ccccn1

EC50 (Cannabinoid receptor 1): 0.028 µM | EC50 (Cannabinoid receptor 2): > 10 µM | concentration at 2 h [1]: 2470 nM | Drug uptake [2]: 1.02 nmol/g | Kp [3]: 0.41
SMILES: C[C@@H](NC(=O)c1nn(-c2ccc(Cl)cc2)c2c1CCCC/C2=C\c1ccc(F)cc1)c1ccccn1

EC50 (Cannabinoid receptor 1): 0.007 µM | EC50 (Cannabinoid receptor 2): 0.743 µM | concentration at 2 h [1]: 830 nM | Drug uptake [2]: 0.13 nmol/g | Kp [3]: 0.16
SMILES: C[C@@H](NC(=O)c1nn(-c2ccc(Cl)cc2Cl)c2c1CCCC/C2=C\c1ccc(Cl)cc1)c1ccccn1

EC50 (Cannabinoid receptor 1): 0.127 µM | EC50 (Cannabinoid receptor 2): > 10 µM | concentration at 2 h [1]: 3720 nM | Drug uptake [2]: 0.97 nmol/g | Kp [3]: 0.26
SMILES: C[C@@H](NC(=O)c1nn(-c2ccc(Cl)cc2)c2c1CCC/C2=C\c1ccc(Cl)cc1)c1ccccn1

EC50 (Cannabinoid receptor 1): 0.002 µM | EC50 (Cannabinoid receptor 2): 9.41 µM | concentration at 2 h [1]: 3630 nM | Drug uptake [2]: 0.56 nmol/g | Kp [3]: 0.15
SMILES: C[C@@H](NC(=O)c1nn(-c2ccc(Cl)cc2Cl)c2c1CCCC/C2=C\c1ccc(Cl)s1)c1ccccn1

EC50 (Cannabinoid receptor 1): 0.018 µM | EC50 (Cannabinoid receptor 2): > 10 µM | concentration at 4 h [4]: 460 nM | Drug uptake [5]: 0.051 nmol/g | Kp [3]: 0.11
SMILES: C[C@@H](NC(=O)c1nn(-c2ccc(C(F)(F)F)cc2Cl)c2c1CCC/C2=C\c1ccc(Cl)s1)c1ccccn1

— ChEMBL document CHEMBL3862000, “Tetrahydroindazole derivatives as potent and peripherally selective cannabinoid-1 (CB1) receptor inverse agonists” (Bioorg Med Chem Lett, 2016)
